Screening data as filed in PubChem.
TbHK1 inh = Trypanosoma brucei hexokinase 1 inhibitors, primary screen, biochemical, G6PDH-coupled NADH absorbance, MLSCN library; recombinant TbHK1, G6PDH-coupled NADH A340; AID 1430, 2008; inhibition, % at 10 µM; actives 0.11% (n = 220,000);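 active means inhibition of 50% or more in the single-dose primary screen; inactive means inhibition below 50%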
Runt-CBFb FRET = inhibitors of RUNX1 Runt–CBFb binding, primary screen, biochemical, FRET, Cerulean-Runt, Venus-CBFb, uHTS; Runt-related transcription factor 1 (Homo sapiens) + Core-binding factor subunit beta …; Cerulean-Runt/Venus-CBFb FRET ratio 530/480, 1 h; inhibition, % at 20 µM; actives 0.46% (n = 220,000);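 active means inhibition over about 50% at 20 µM in the single-dose screen, limit read from the data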
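test system = Cerulean-Runt domain fusion protein, energy donor | probe or stimulus = Venus-CBFb binding partner, 100 nM | incubation = two 1 h room-temperature incubations shielded from light | detection = fluorescence energy transfer, 422 nm excitation, 530/480 nm emission | measure = loss of energy transfer signal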
RanGTP-Imp inh = inhibitors of RanGTP-importin-beta interaction, primary screen, biochemical, FRET, CFP-Ran, YFP-importin-beta, homogeneous. cell-free CFP-Ran/YFP-importin-beta FRET ratio. Ran GTPase (GTP-bound) - importin-beta complex. inhibition, % (test concentration not listed). actives 1.1% (n = 300,000);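 active means more than half of the replicate wells show a fall in the fluorescence ratio signal beyond about 16%, limit read from the data, passing the limit was not always enough; inconclusive means exactly half of the replicate wells pass the set limit; inactive means fewer than half of replicates pass the limit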
p97 inhibitor = inhibitors of human p97 ATPase, primary screen, biochemical; recombinant p97 ATPase, Kinase-Glo ATP luminescence, 3 h; Transitional endoplasmic reticulum ATPase (Homo sapiens), P55072; inhibition, % at 8 µM; actives 0.42% (n = 220,000); AID 1481, 2009; in the data active means inhibition above about 15%
Hck-Nef inh = inhibitors of Nef-activated human Hck kinase, primary screen, biochemical, Z-Lyte FRET, 384-well, Hck-YEEI. Tyrosine-protein kinase HCK (Homo sapiens), P08631. Recombinant Hck-YEEI plus Nef, Z-Lyte FRET kinase assay. inhibition, % at 20 µM. actives 0.68% (n = 220,000). AID 463187, 2010;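 active means Hck-Nef kinase inhibition above about 50%, limit read from the data; inactive means inhibition below that limit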
Target sequence (P08631 whole entry, looked up): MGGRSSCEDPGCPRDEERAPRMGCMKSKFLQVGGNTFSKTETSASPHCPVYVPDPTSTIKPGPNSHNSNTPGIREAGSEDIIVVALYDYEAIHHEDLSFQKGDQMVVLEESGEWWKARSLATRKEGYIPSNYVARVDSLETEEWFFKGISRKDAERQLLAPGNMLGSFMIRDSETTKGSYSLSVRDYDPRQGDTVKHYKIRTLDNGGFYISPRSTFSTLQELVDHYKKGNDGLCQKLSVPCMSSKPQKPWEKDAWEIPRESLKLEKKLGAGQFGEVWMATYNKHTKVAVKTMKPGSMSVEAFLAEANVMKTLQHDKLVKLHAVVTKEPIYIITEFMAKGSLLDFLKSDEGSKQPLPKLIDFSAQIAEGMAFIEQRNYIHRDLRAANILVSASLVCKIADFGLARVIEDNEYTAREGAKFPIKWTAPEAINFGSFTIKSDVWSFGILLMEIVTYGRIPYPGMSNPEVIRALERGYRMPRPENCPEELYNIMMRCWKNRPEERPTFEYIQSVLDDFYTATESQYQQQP
Runt-SMMHC FRET = inhibitors of RUNX1 Runt–CBFb-SMMHC binding, primary screen, biochemical, FRET, Cerulean-Runt, Venus-CBFb-SMMHC, uHTS | Runt-related transcription factor 1 (Homo sapiens) + Core-binding factor subunit beta … | Cerulean-Runt/Venus-CBFb-SMMHC FRET ratio 530/480, 1 h | inhibition, % at 20 µM | actives 0.74% (n = 220,000) | AID 1434, 2008;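 active means mean inhibition across duplicate retests at 20 µM reaching about 50%, limit read from the data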;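 further: inhibitors lower the FRET ratio by blocking Runt binding to CBFb-SMMHC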
YIC FRET counter = YIC intramolecular FRET probe signal interference, dose response, counter-screen for RanGTP-importin-beta inhibitor project, biochemical, fluorescence FRET | shares compounds with RanGTP-Imp inh | Purified YIC probe, intramolecular FRET ratio YFP/CFP | IC50, µM | actives 40% (n = 1,000) | AID 435026, 2010;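 active means fitted half-maximal inhibitory concentration no more than tenfold above the top dose tested; inconclusive means flat fit with 30 to 70% activity, or poor fit; inactive means half-maximal concentration beyond tenfold above the top dose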
Numbers stand for hits; – = inactive; ? = inconclusive; · = not tested or not shown. Rows were chosen to be rich in hits. Some 2.1% of all compounds tested hit in one or more screens of this group.

SMILES	TbHK1 inh	Runt-CBFb FRET	RanGTP-Imp inh	p97 inhibitor	Hck-Nef inh	Runt-SMMHC FRET	YIC FRET counter
Cc1cc(C2C(C#N)=C(N)Oc3n[nH]c(C)c32)c(C)s1 (configuration not stated)	–	·	–	–	–	–	·
CC(C)NC(=O)/C(C#N)=C/c1ccc(N(C)C)o1	–	–	40.8	–	–	–	6.38
COCC(=O)N(CCc1ccc(OC)c(OC)c1)Cc1cc2cc(C)ccc2nc1Cl	–	–	–	–	–	–	·
O=C1C2CC=C(Cl)CC2C(=O)N1CCC[n+]1cccc2ccccc21 (configuration not stated)	–	–	–	–	–	–	·
COc1ccc(CCNC(=S)N2CCN(S(=O)(=O)c3ccccc3F)CC2)cc1	·	·	–	·	·	·	·
CCOC(=O)C1(CCc2ccccc2)CCN(Cc2ccccn2)CC1	–	–	16.9	–	–	–	–
C=CCN1C=CC(=CC=C(C#N)C#N)C=C1	–	–	21	–	–	–	17
COc1cc(OC)c(OC)cc1C#N	–	–	–	–	–	–	·
O=C(CN(C(=O)CCC(=O)Nc1nccs1)c1ccc(F)cc1)NCCc1ccccc1	·	·	–	·	·	·	·
O=C(N/N=C/c1ccccc1)C(O)c1ccccc1 (configuration not stated)	·	·	–	·	·	·	·
COc1cc(NC(=O)Cn2ncc(Cl)c(Cl)c2=O)c(C)cc1[N+](=O)[O-]	–	–	27.4	–	–	–	–
c1ccc2[nH]c(-c3cnco3)cc2c1	·	·	–	·	·	·	·
Cc1ccc(CN2CCN(CC(=O)N=Nc3c(O)[nH]c4ccccc34)CC2)cc1	–	–	–	–	–	–	·
Cc1cc(NCCN(C)C)n2nc(-c3cccs3)cc2n1	–	–	17	–	–	–	24
CC(CNC(=O)CCS(=O)(=O)c1ccc2c(c1)NC(=O)CO2)c1ccccc1 (configuration not stated)	·	·	–	·	·	·	·
Cc1cc(C2C(C#N)=C(N)SC(N)=C2C#N)c(C)s1	–	–	34.3	–	–	–	–
N#C/C(=C/c1ccc(N2CCOCC2)o1)C(=O)Nc1ccccc1	–	–	31	–	–	–	15
CC(=O)Nc1cccc(NC(=O)C(=O)NCC(c2ccco2)N2CCc3ccccc3C2)c1 (configuration not stated)	·	·	–	·	·	·	·
Cc1cc2cc(CNS(=O)(=O)c3ccc4ccccc4c3)ccc2n1C	–	–	–	–	–	–	·
CCC1CCCCN1C(=O)COc1cccc2c1CCN(C)C2=O (configuration not stated)	–	–	18.3	–	–	–	–
Cc1cccc(C)c1NC(=O)C1c2cccc[n+]2CC(=O)N1Cc1cccs1 (configuration not stated)	–	–	23	–	–	–	–
N#C/C(=C/c1ccc(O)c(O)c1)c1nc2ccccc2[nH]1	·	·	39	·	·	·	3.9
Cc1nnc(NC(=O)c2ccc(S(=O)(=O)C(F)F)cc2)s1	–	–	–	–	–	–	·
O=C(CCCO)NNc1c2ccccc2nc2ccccc12	–	–	24.8	–	–	–	–
NC(=O)c1cc(S(=O)(=O)NCCc2ccc(Cl)cc2)cs1	·	·	–	·	·	·	·
SMILES	TbHK1 inh	Runt-CBFb FRET	RanGTP-Imp inh	p97 inhibitor	Hck-Nef inh	Runt-SMMHC FRET	YIC FRET counter
Cc1ccc(-c2ccc(/C=C(\C#N)C(N)=S)n2C)cc1	–	–	31	–	–	–	–
CC1(C(=O)O)C=CCN1C(=O)c1ccccc1 (configuration not stated)	–	–	19.2	–	–	–	–
CC1=C(CC(=O)O)c2cc(F)ccc2/C1=C/c1ccc(S(C)=O)cc1 (configuration not stated)	·	·	–	·	·	·	·
CCN(CC)c1ccc(/C=N/NC(=O)c2cccc(S(=O)(=O)Nc3ccccc3OC)c2)cc1	–	–	–	–	–	–	·
COc1ccc(-c2c(C)c3ccc(O)cc3oc2=O)cc1	·	·	18.7	·	·	·	22
O=c1[nH]c2ccc(S(=O)(=O)NCc3ccccc3)cc2[nH]1	–	–	–	–	–	–	·
COc1ccc(C2=CC3=CC(=O)C(C)(O)C(=O)C3=CO2)cc1 (configuration not stated)	·	·	–	·	·	·	·
COc1cc(OC)cc(C(=O)Nc2sc3c(c2C(N)=O)CCC3)c1	·	·	18	·	·	·	–
COc1cc(S(=O)(=O)NCCCN2CCOCC2)ccc1Cl	–	–	17.4	–	–	–	–
CCOC(=O)/C(C#N)=C\c1ccc(N2CCN(C)CC2)cc1	–	–	21.4	–	–	–	15.7
N#C/C(=C\c1ccc(N2CCOCC2)o1)C(=O)NC1CCCCC1	–	–	31	–	–	–	3.9
CCN1CCN(Cc2ccc(NC(=O)c3ccc(C)c(/C=C/c4cnc(Nc5cc(N6CCNCC6)nc(C)n5)cn4)c3)cc2C(F)(F)F)CC1	·	·	31.0	·	·	·	17.1
O=C(NC1CC1)c1ccc2c(Cl)c3c(nc2c1)CCCC3	–	–	17	–	–	–	–
O=Cc1cn(-c2ccccc2)nc1-c1ccc(F)cc1	·	·	–	·	·	·	·
CCCc1cnc(NCCNCC(O)COc2ccc(Cl)c(Cl)c2)nc1 (configuration not stated)	–	–	–	–	–	–	·
Cc1ccc(Nc2nc(N)nc(CC#N)n2)cc1	–	–	25	–	–	–	–
N#CC(c1ccc(O)cc1)c1ncc(C(F)(F)F)cc1Cl (configuration not stated)	–	–	–	–	–	–	·
CC1CN(Cc2cc(=O)oc3cc(O)ccc23)CC(C)O1 (configuration not stated)	·	·	19.3	·	·	·	16.5
COc1cccc(-c2cc(C(F)(F)F)n3ncc(S(=O)(=O)c4ccccc4)c3n2)c1	–	–	35	–	–	–	43
CSc1nc(-c2cccs2)c(C#N)c(=O)[nH]1	–	–	–	–	–	–	·
COc1ccc(NC(=S)NC2CC3CCCC(C2)N3C2CC2)cc1 (configuration not stated)	–	–	–	–	–	–	·
Cc1c(CC(=O)N2CCN(C(=O)C3COc4ccccc4O3)CC2)c(=O)oc2c(C)c(O)ccc12 (configuration not stated)	·	·	24	·	·	·	14
CCC(C)N(C(=O)Cn1c(=O)cnc2ccccc21)C1CCS(=O)(=O)C1 (configuration not stated)	·	·	–	·	·	·	·
Cc1c(-c2ccc(Cl)cc2)oc(=O)c2c(N)n(-c3ccccc3)nc12	–	–	–	–	–	–	·
CCCC(=O)NNc1c2ccccc2nc2ccccc12	–	–	20.8	–	–	–	–
